Bioassay records (PubChem BioAssay)
Compounds with a hit are over-represented: about 2.2% of the library has one in this group of screens.
Runt-SMMHC FRET – inhibitors of human RUNX1 Runt domain binding to CBFb-SMMHC. Q01196+Q13951. Cerulean-Runt/Venus-CBFb-SMMHC FRET ratio 530/480, 1 h. inhibition, % at 20 µM. hit rate 0.74% among 220,000. AID 1434;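 active = mean inhibition across duplicate retests at 20 µM reaching about 50%, limit read from the data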;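 also: inhibitors lower the FRET ratio by blocking Runt binding to CBFb-SMMHC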
Target sequence (Q01196 whole entry, looked up, the tested form may be a part): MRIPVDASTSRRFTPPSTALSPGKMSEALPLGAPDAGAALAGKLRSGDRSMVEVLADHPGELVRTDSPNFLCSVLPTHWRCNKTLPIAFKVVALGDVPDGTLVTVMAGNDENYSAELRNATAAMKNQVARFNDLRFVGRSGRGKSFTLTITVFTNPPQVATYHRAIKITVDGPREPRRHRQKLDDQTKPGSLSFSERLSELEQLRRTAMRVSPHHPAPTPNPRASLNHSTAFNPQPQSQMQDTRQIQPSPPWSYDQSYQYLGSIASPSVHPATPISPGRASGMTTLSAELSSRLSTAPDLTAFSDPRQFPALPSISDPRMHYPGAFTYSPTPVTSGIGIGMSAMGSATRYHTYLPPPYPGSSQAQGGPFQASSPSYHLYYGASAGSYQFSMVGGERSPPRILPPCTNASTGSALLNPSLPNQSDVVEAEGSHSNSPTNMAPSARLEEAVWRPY
Target sequence (Q13951 whole entry, looked up, the tested form may be a part): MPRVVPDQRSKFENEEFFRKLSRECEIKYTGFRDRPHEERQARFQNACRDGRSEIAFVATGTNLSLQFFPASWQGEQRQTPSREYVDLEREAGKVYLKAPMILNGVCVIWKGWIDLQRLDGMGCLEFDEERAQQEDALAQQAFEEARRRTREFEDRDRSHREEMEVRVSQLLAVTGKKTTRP
eIF4E-4G inh – inhibitors of eIF4E and eIF4G interaction in translation initiation | hit rate 0.37% among 220,000 | P63073+Q04637 | inhibition, % at 21.7 µM | TR-FRET eIF4E-eIF4GI(517-606) binding, 2 h;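 active = inhibition above about 30%, limit read from the data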
RanGTP-Impb inh – disruptors of Ran-importin-beta complex formation – biochemical, FRET, CFP-Ran, YFP-importin-beta, homogeneous, primary screen | inhibition, % (concentration not given with the values) | cell-free CFP-Ran/YFP-importin-beta FRET ratio | hit rate 1.1% among 300,000;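 active = more than half of the replicate wells show a fall in the fluorescence ratio signal beyond about 16%, limit read from the data, passing the limit was not always enough; inconclusive = exactly half of the replicate wells pass the set limit; inactive = fewer than half of replicates pass the limit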
PERK inhibitor – blocks human PERK kinase; CHO PERK-DD fusion, SEAP luminescence translation reporter; Q9NZJ5; hit rate 0.17% among 220,000; inhibition, % at 5.6 µM;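 active = inhibition above the mean inhibition of all tested compounds plus 3 SD, set separately per screening campaign, cut at about 2.9% in these data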;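 also: PERK kinase domain activated by AP20187 dimerizer at 100 nM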
Hck-Nef inh – human Hck-Nef kinase inhibition; P08631; Recombinant Hck-YEEI plus Nef, Z-Lyte FRET kinase assay; inhibition, % at 20 µM; hit rate 0.68% among 220,000; AID 463187;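 active = Hck-Nef kinase inhibition above about 50%, limit read from the data; inactive = inhibition below that limit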
Runt-CBFb FRET – blocks binding of human RUNX1 Runt domain to CBFb; Q01196+Q13951; Cerulean-Runt/Venus-CBFb FRET ratio 530/480, 1 h; inhibition, % at 20 µM; hit rate 0.46% among 220,000; AID 1496;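 active = inhibition over about 50% at 20 µM in the single-dose screen, limit read from the data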
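Schedule: protein complex preformed 1 h, compound exposure 1 h, room temperature, dark; test system: Cerulean-labeled Runt domain protein; amount: 100 nM per protein; buffer or medium: Tris 50 mM pH 7.5, KCl, K2SO4, 0.01% BSA; read-out: loss of energy transfer signal; detection: FRET fluorescence; controls: 5 µM unlabeled CBFb as full-inhibition high control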
YIC counter – counter-screen YIC FRET for RanGTP-importin-beta inhibitors; shares compounds with RanGTP-Impb inh; Purified YIC probe, intramolecular FRET ratio YFP/CFP; IC50, µM; hit rate 40% among 1,000; AID 435026;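 active = fitted half-maximal inhibitory concentration no more than tenfold above the top dose tested; inconclusive = flat fit with 30 to 70% activity, or poor fit; inactive = half-maximal concentration beyond tenfold above the top dose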
Numbers stand for hits; n = inactive; u = inconclusive; x = not tested or not shown.

SMILES	Runt-SMMHC FRET	eIF4E-4G inh	RanGTP-Impb inh	PERK inhibitor	Hck-Nef inh	Runt-CBFb FRET	YIC counter
Cc1cc(Cl)c(S(=O)(=O)N2CCCC2)cc1OCC(=O)NC1CCCCC1	n	n	24	n	n	n	n
Cc1ccc(S(=O)(=O)Nc2nc3ccccc3nc2NCc2ccco2)cc1	n	n	20	n	n	n	13
CSc1ccccc1OCc1cc(C(=O)NCc2cccc(C)n2)no1	x	x	n	x	x	x	x
CCN(CC)CCSc1nc2ccc(OC)cc2[nH]1	n	n	n	n	n	n	x
Cc1nc(-c2ccccc2)sc1C(=O)Nc1ccc(S(N)(=O)=O)cc1	x	x	n	x	x	x	x
Cc1c(CC(=O)NCC(=O)N[C@H](Cc2ccccc2)C(=O)O)c(=O)oc2cc(O)ccc12	x	x	16	x	x	x	46
COc1ccc(-c2nc(/C=C3\C(C)=Nc4ccccc43)c(O)o2)cc1	n	n	28	n	n	n	n
CCN(CC(=O)N1CCCC1)S(=O)(=O)c1ccc(Br)cc1	x	x	n	x	x	x	x
CCc1cc(=O)oc2c(CNCc3ccc(OC)cc3OC)c(O)c(Cl)cc12	x	x	33.8	x	x	x	32.1
Cc1c(S(=O)(=O)N2CCCC(C(=O)O)C2)cnn1C (stereo not drawn)	n	n	22	n	n	n	n
Cc1nc2ccc(NC(=O)c3nn(CC(C)C)c(=O)c4ccccc34)cc2s1	n	n	20	n	n	n	n
Cc1cc(Oc2nc3c(C)cccn3c(=O)c2/C=C(\C#N)S(=O)(=O)c2ccccc2)ccc1Cl	n	n	n	n	n	n	x
COC(=O)C1=CN(Cc2cccs2)C=C(C(=O)OC)C1c1ccc(OC)cc1OC	91	n	40	n	68	105	7
Cn1c(=O)c2c(SCc3cccc(C(F)(F)F)c3)nc(-c3ccco3)nc2n(C)c1=O	n	n	n	n	n	n	x
Cc1ccc(Cl)cc1N1C(=O)CC(Sc2ncccn2)C1=O (stereo not drawn)	x	x	16	x	x	x	n
COc1ccc(OC)c(N(CC(=O)O)S(=O)(=O)c2ccc(OC)c(OC)c2)c1	n	n	21	n	n	n	n
COCc1ccc(CN2CCCC(CO)(Cc3ccccc3C)C2)o1 (stereo not drawn)	n	n	23	n	n	n	n
COCCNC(=O)/C(C#N)=C/c1cn(CC(=O)NCc2ccco2)c2ccccc12	n	n	27	n	n	n	44
O=C(CSc1ncc(-c2ccc(F)cc2)[nH]1)NCc1ccco1	n	x	n	n	n	n	x
CCOc1cc(/C=C(/C#N)c2ccc(F)cc2)ccc1OCc1ccc(C(=O)O)o1	n	n	n	n	n	n	x
C=CCn1c(C)c(C(C)=O)c(N2CCN(C(c3ccccc3)c3ccccc3)CC2)nc1=S	n	n	30	n	n	n	n
Cc1nnc(Sc2nc3c(c(=O)n(C)c(=O)n3C)n2Cc2ccccc2Cl)s1	x	x	17	n	n	x	n
Cc1ccc(C2C(C#N)=C(N)Oc3cc4c(cc32)OCO4)cc1 (stereo not drawn)	n	n	n	n	n	n	x
CC(C)(C)c1ccc(S(=O)(=O)NCC(=O)N2CCCC2)cc1	x	x	n	x	x	x	x
CCCCc1cc(=O)oc2c(CN3CCCC3)c(O)c(Cl)cc12	135	n	26	n	153	96	28
SMILES	Runt-SMMHC FRET	eIF4E-4G inh	RanGTP-Impb inh	PERK inhibitor	Hck-Nef inh	Runt-CBFb FRET	YIC counter
COc1ccc(N2CCn3c2nc2c3c(=O)n(CCCc3ccccc3)c(=O)n2C)c(OC)c1	n	n	n	n	n	n	x
CCn1c(SCc2nc(-c3ccccc3)no2)nnc1-c1cccs1	n	n	23.7	n	n	n	n
N#CC1=C(N)OC2=C(CCc3ccccc32)C1c1ccccc1Cl (stereo not drawn)	n	n	n	n	n	n	x
Cc1ccc(C2CC(c3ccc(Br)cc3)=NN2C(=O)CSC2=NN3CCCC(=O)N=C3S2)cc1 (stereo not drawn)	x	x	n	x	x	x	x
Cc1ccc(-n2c(N)c(Br)c(=O)[nH]c2=O)cc1C	n	n	n	n	n	n	x
COc1ccc(NC(=O)CN2C(=O)CC(C)S(=O)(=O)c3ccccc32)cc1 (stereo not drawn)	x	x	17.6	x	x	x	n
O=C(NCCCN1CCCC1=O)c1cc2c(s1)CCCCC2	n	n	n	n	n	n	x
